In ChEMBL document CHEMBL2203058, “Isolation of steroidal glycosides from the Caribbean sponge Pandaros acanthifolium” (J Nat Prod, 2012):
Active and inactive are the calls of the source. No cut-off for these calls is given here.

Columns and labels:
U-373MG ATCC [1] = experiment: (§1) Antioxidant activity in human U373 cells assessed as increase of antioxidant response element-mediated phase 2 protein expression at 25 ug/ml after 24 hrs by luciferase reporter gene assay relative to control; type: functional
How it was run: (§2)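 U373 astrocytoma cells stably carrying firefly luciferase under ARE control, grown in DMEM with 10% FCS and antibiotics. 5 × 10^4 cells/well seeded in quadruplicate, exposed 24 h to 25, 10, 5 or 2.5 μg/mL glycoside, then luciferase read. Controls: mock-treated and DMSO 0.25% v/v. Activity expressed as fold change versus 25 μM tert-butylhydroquinone; >2-fold over TBHQ scored a hit.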

U-373MG ATCC [2] = experiment: Cytoprotective activity in H2O2-stimulated human U373 cells assessed as increase of SOD activity at 2.5 to 25 ug/ml treated 24 hrs before H2O2 stimulation measured after 24 hrs; type: functional, cell-based
How it was run: (§3)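 U373 cells at 2 × 10^4/well in quadruplicate, pretreated 24 h with 25, 10, 5 or 2.5 μg/mL glycoside. Media replaced with fresh media containing glycoside plus 300 μM H2O2 for 24 h more. Cells PBS-washed, lysed by three freeze–thaw cycles, centrifuged; SOD (WST-1/xanthine oxidase inhibition, […], against SOD standard curve) or GPx measured by colorimetric kits.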

[3] = as §1; type: functional, U-373MG ATCC; how it was run: as §2
U-373MG ATCC [4] = experiment: Cytoprotective activity in H2O2-stimulated human U373 cells assessed as increase of glutathione peroxidase activity at 2.5 to 25 ug/ml treated 24 hrs before H2O2 stimulation measured after 24 hrs; type: functional, cell-based; how it was run: as §3
U-373MG ATCC [5] = experiment: Cytoprotective activity in H2O2-stimulated human U373 cells assessed as increase of SOD activity treated 24 hrs before H2O2 stimulation measured after 24 hrs; type: functional, cell-based; how it was run: as §3
[6] = system: xenobiotic response element (XRE)-mediated transcriptional activity; experiment: Toxicity in human U373 cells assessed as effect on xenobiotic response element-mediated activity at 2.5 to 25 ug/ml after 24 hrs by luciferase reporter gene assay; type: cell-based, U-373MG ATCC; conditions: read-out: FC
How it was run: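 XRE counterscreen: U373 astrocytoma cells stably carrying a luciferase cassette driven by the xenobiotic response element, grown in DMEM with 10% FCS and antibiotics. 5 × 10^4 cells/well in quadruplicate, 24 h with 25, 10, 5 or 2.5 μg/mL glycoside, then luciferase activity measured. Mock and DMSO (0.25% v/v) controls.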

[7] = Cytotoxicity against human U373 cells; type: cell-based; conditions: u-373mg atcc
How it was run: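 Viability measured by MTT tetrazolium reduction in parallel reporter U373 cultures under the reporter assay conditions: 24 h with 25, 10, 5 or 2.5 μg/mL glycoside, quadruplicate wells.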

U-373MG ATCC [8] = experiment: Cytoprotective activity in H2O2-stimulated human U373 cells assessed as increase of glutathione peroxidase activity treated 24 hrs before H2O2 stimulation measured after 24 hrs; type: functional, cell-based; how it was run: as §3
U-373MG ATCC [9] = experiment: Cytoprotective activity in human U373 cells assessed as effect of H2O2-stimulated lipid peroxidation assay at 2.5 to 25 ug/ml treated 24 hrs before H2O2 stimulation measured after 24 hrs by TBARS assay; type: functional, cell-based
How it was run: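 U373 cells at 2 × 10^4/well in quadruplicate, 24 h pretreatment with 25, 10, 5 or 2.5 μg/mL glycoside, then 24 h in fresh media with glycoside and 300 μM H2O2. PBS-washed cells lysed by freeze–thaw; uncentrifuged lysate assayed for TBARS (MDA–TBA adduct, A532), calibrated with MDA 0–100 nmol/mL, reported as MDA equivalents. Mock and 0.25% DMSO controls.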

U-373MG ATCC [10] = experiment: Antioxidant activity in human U373 cells assessed as increase of antioxidant response element-mediated phase 2 protein expression after 24 hrs by luciferase reporter gene assay; type: functional, cell-based; how it was run: as §2
[11] = Antioxidant activity in human U373 cells assessed as increase of antioxidant response element-mediated phase 2 protein expression after 24 hrs by luciferase reporter gene assay relative to TBHQ; type: functional, U-373MG ATCC; how it was run: as §2

Row | Structure (SMILES) | Activity (U-373MG ATCC [1]) | Activity (U-373MG ATCC [2]) | fold change (FC) [3] | Activity (U-373MG ATCC [4]) | Activity (U-373MG ATCC [5]) | fold induction at 24 h [6] | Activity [7] | Activity (U-373MG ATCC [8]) | Activity (U-373MG ATCC [9]) | Activity (U-373MG ATCC [10]) | fold change (FC) [11]
1 | CC(C)(C)c1cc(O)ccc1O | Active | – | – | – | – | – | – | – | – | – | –
2 | CC[C@H](C(C)C)[C@@H](O)C[C@@H](C)[C@H]1[C@@H](OC(C)=O)[C@@H](O[C@@H]2O[C@@H](C)[C@H](O)[C@@H](O)[C@H]2O)[C@H]2[C@@H]3CC=C4C[C@@H](O[C@H]5O[C@@H](CO)[C@H](O)[C@@H](O)[C@@H]5O[C@@H]5O[C@@H](C)[C@H](O)[C@@H](O)[C@H]5O)CC[C@]4(C)[C@H]3CC[C@@]21C [ACANTHIFOLIOSIDE J] | – | Active | 1.52 | Active | – | – | – | – | – | – | –
3 | CC(=O)O[C@H]1[C@@H](O[C@@H]2O[C@@H](C)[C@H](O)[C@@H](O)[C@H]2O)[C@H]2[C@@H]3CC[C@H]4C[C@@H](O[C@H]5O[C@@H](CO)[C@H](O)[C@@H](O)[C@@H]5O[C@@H]5O[C@@H](C)[C@H](O)[C@@H](O)[C@H]5O)CC[C@]4(C)[C@H]3CC[C@]2(C)[C@H]1[C@H](C)CCCC(C)C [ACANTHIFOLIOSIDE G] | – | – | 2.27 | – | Dose-dependent effect | > 2 | Non-toxic | Dose-dependent effect | inactive | Dose-dependent effect | 2
